Assays:
Format in all cases: functional
Rattus norvegicus [1] = species on record: Rattus norvegicus; test: Ability to induce [3H]5-HT release from prelabeled rat whole brain synaptosome preparations at 10e-6 M concentration
How it was run: (§1)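 Rat whole brain homogenised in ice-cold 0.32 M sucrose. Synaptosomes were isolated on a 1.2/0.8 M sucrose step gradient, preincubated 5 min at 37 °C in oxygenated Krebs-Henseleit, then loaded 5 min with [3H]5-HT (10^-7 M). Filter-retained synaptosomes were washed and superfused at 0.5 mL/min. 1-min fractions were counted for 5 min before and 10 min after drug addition. Efflux rate constant K taken from semilog plots; means of 3-4 experiments.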

Rattus norvegicus [2] = species on record: Rattus norvegicus; test: Ability to induce [3H]-5-HT release from prelabeled rat whole brain synaptosome preparations at 10e-5 M concentration; how it was run: as §1
Rattus norvegicus [3] = species on record: Rattus norvegicus; test: Ability to induce [3H]5-HT release from prelabeled rat whole brain synaptosome preparations at 10e-7 M concentration; how it was run: as §1
Rattus norvegicus [4] = species on record: Rattus norvegicus; test: Ability to induce [3H]-5-HT release from prelabeled rat whole brain synaptosome preparations and the activity was determined as percent of total released
Rattus norvegicus [5] = species on record: Rattus norvegicus; test: Ability to induce [3H]5-HT release from prelabeled rat whole brain synaptosome preparations; Relative rate of release to that of control was determined; how it was run: as §1
Rattus norvegicus [6] = species on record: Rattus norvegicus; test: Ability to induce [3H]5-HT release from prelabeled rat whole brain synaptosome preparations and the K value was determined; how it was run: as §1
Rattus norvegicus [7] = species on record: Rattus norvegicus; test: Ability to induce [3H]5-HT release from prelabeled rat whole brain synaptosome preparations and the K value was determined at 10e-5 M; how it was run: as §1

| Structure (SMILES) | K (Rattus norvegicus [1]) | K (Rattus norvegicus [2]) | K (Rattus norvegicus [3]) | Total release (Rattus norvegicus [4]) | Relative rate (Rattus norvegicus [5]) | K (Rattus norvegicus [6]) | K (Rattus norvegicus [7]) |
| --- | --- | --- | --- | --- | --- | --- | --- |
| CN[C@@H](C)Cc1ccc2c(c1)OCO2 | 2.84e+06 min⁻¹ | 2.62e+06 min⁻¹ | 1.68e+06 min⁻¹ | – | – | – | – |
| COc1ccc(CC(C)(C)N)cc1 | – | – | – | 45% | 1.06 | – | – |
| C[C@@H](N)Cc1ccc2c(c1)OCO2 | 2.02e+06 min⁻¹ | 3.21e+06 min⁻¹ | 2.14e+06 min⁻¹ | – | – | – | – |
| COc1ccc(CC(C)N)cc1 (single isomer, unassigned) | 2.55e+06 min⁻¹ | – | 1.34e+06 min⁻¹ | 57.8% | 1.76 | 280 10e4min-1 | 2.3e+06 min⁻¹ |
| COc1ccc(C[C@@H](C)N)cc1 | 2.28e+06 min⁻¹ | 3.07e+06 min⁻¹ | 1.39e+06 min⁻¹ | – | – | – | – |
| CN[C@H](C)Cc1ccc2c(c1)OCO2 | 1.73e+06 min⁻¹ | 2.74e+06 min⁻¹ | 1.49e+06 min⁻¹ | – | – | – | – |
| C[C@H](N)Cc1ccc2c(c1)OCO2 | 2.42e+06 min⁻¹ | 3.07e+06 min⁻¹ | 1.78e+06 min⁻¹ | – | – | – | – |
| CC(C)(N)Cc1ccc2c(c1)OCO2 | – | – | – | 45.2% | 1.09 | 175 min⁻¹ | – |
| CNC(C)(C)Cc1ccc2c(c1)OCO2 | – | – | – | 44.3% | 1.06 | 169 min⁻¹ | – |

From ChEMBL document CHEMBL1122159, “Effects of certain hallucinogenic amphetamine analogues on the release of [3H]serotonin from rat brain synaptosomes” (J Med Chem, 1982)
